Measured values: BindingDB's records for doi:10.1021/jm049337s (Leiden/Amsterdam Center For Drug Research, 2005)

Legend:
Adenosine receptor A1 [1] = molecular target: T1, Adenosine receptor A1 (Homo sapiens, UniProt P30542); assay: Association constant for [3H]CCPA binding to Adenosine A1 receptor in the presence of compound; conditions: read-out: kon (M-1-s-1)
T1 sequence (P30542 whole entry): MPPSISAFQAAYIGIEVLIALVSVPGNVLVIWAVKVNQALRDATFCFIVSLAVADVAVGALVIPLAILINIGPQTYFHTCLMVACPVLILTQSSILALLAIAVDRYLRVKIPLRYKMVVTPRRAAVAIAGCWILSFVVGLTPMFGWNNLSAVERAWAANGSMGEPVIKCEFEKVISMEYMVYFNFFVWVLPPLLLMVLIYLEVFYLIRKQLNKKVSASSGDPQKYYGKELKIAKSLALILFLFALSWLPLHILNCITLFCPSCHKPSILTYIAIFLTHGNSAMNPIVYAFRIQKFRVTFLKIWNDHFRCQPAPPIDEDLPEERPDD
In short: (§1)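 Kinetics on membranes (30 µg) from CHO cells expressing recombinant human A1 receptors, using [3H]CCPA at 1 nM, with or without compound. Association was started by adding membranes to the radioligand. For dissociation, membranes were preloaded with radioligand for 60 min at 25 °C, then 100 µM 8-cyclopentyltheophylline was added. Bound ligand was separated by GF/B filtration and counted by scintillation; t1/2 and rate constants were derived.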

Adenosine receptor A1 [2] = molecular target: T1, Adenosine receptor A1; assay: Dissociation constant for [3H]-CCPA binding to Adenosine A1 receptor in the presence of compound; in short: as §1

Compound `c1ccc(-c2n/c(=N/C3CCCC3)sn2-c2ccccc2)cc1` has a kon (Adenosine receptor A1 [1]) of 4.16e+06 M⁻¹ s⁻¹ and a koff (Adenosine receptor A1 [2]) of 0.001 s⁻¹.
